ChEMBL document CHEMBL4725346, “Syntheses and Evaluation of New Bisacridine Derivatives for Dual Binding of G-Quadruplex and i-Motif in Regulating Oncogene c-myc Expression” (J Med Chem, 2020)
Calls of active or inactive are those of the source. The rule behind the calls is not given here.

Key:
[1] = test system: Quadruplex DNA; assay: Binding affinity to c-myc promoter G-quadruplex/i-motif in human SiHa cells assessed as reduction in c-myc expression at 5 uM incubated for 24 hrs by Western blot analysis; format: cell-based; parameters: scale not given: the % may be the effect or the level left
[2] = test system: SiHa; assay: Induction of apoptosis in human SiHa cells assessed as early apoptotic cells at 2.4 uM after 24 hrs by annexin V/FITC-propidium iodide staining-based flow cytometric method ( Rvb = 0.3%); format: functional
[3] = test system: Quadruplex DNA; assay: Binding affinity to c-myc mutated promoter G-quadruplex/i-motif (unknown origin) expressed in human SiHa cells assessed as reduction in c-myc transcription by measuring decrease in ratio of renilla/firefly luciferase activity at 0.025 to 0.1 uM after 48 hrs by dual-luciferase reporter assay; format: cell-based; details: dose microM 0.025-0.1, time 48.0 hrs
Method in brief: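 SiHa cells transfected with 200 ng psiCHECK2 plasmid carrying wild-type, mutant or deleted c-myc promoter. Compounds added 8 h after transfection, then incubated 48 h at 37 °C. Cells washed with ice-cold PBS; Renilla/firefly activity ratio read by dual-luciferase assay.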

[4] = test system: Quadruplex DNA; assay: Binding affinity to c-myc promoter G-quadruplex/i-motif in human CA46 cells assessed as reduction in c-myc mRNA transcription at 0.16 to 2.5 uM incubated for 24 hrs; format: cell-based; details: dose microM 0.16-2.5, time 24.0 hrs
[5] = Toxicity in BALB/c nude mouse xenografted with human SiHa cells assessed as effect on heart weight at 15 mg/kg, ip administered once per 2 days for 18 days; format: organism-based; details: in vivo, 432 h, time 18 day
Method in brief: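 SiHa tumour fragments passaged from donor mice implanted in the underarm of female BALB/c nude mice (six per group). Compound given at 15 mg/kg ip once every two days for 18 days, with saline and cisplatin 0.2 mg/kg control groups. Body weight recorded every two days; at day 18 mice were sacrificed and organs weighed.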

[6] = test system: SiHa; assay: Induction of cell cycle arrest in human SiHa cells assessed as accumulation of cells at G0/G1 phase at 0.15 uM after 24 hrs by propidium iodide staining based flow cytometry (reference value: 42.28%); format: functional
[7] = test system: SiHa; assay: Inhibition of colony formation in human SiHa cells at 0.5 to 2 uM incubated for 9 days by crystal violet staining; format: functional, cell-based; details: dose microM 0.5-2, time 9.0 day
Method in brief: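 SiHa cells seeded at 500/well, pre-cultured 24 h at 37 °C/5% CO₂, then treated 9 days with compound at several concentrations. Cells washed with PBS, fixed 10 min in ice-cold methanol, stained 30 min with 0.5% crystal violet, dried and photographed.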

[8] = test system: SiHa; assay: Induction of cell cycle arrest in human SiHa cells assessed as accumulation of cells at S phase at 0.60 uM after 24 hrs by propidium iodide staining based flow cytometry (reference value: 17.74%); format: functional; details: dose 0.6 µM
[9] = Stabilization of c-myc promoter i-motif DNA Py33 (unknown origin) assessed as effect on melting temperature at 5 uM by CD spectroscopy
Method in brief: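 CD melting: Py33 at 1 µM in 1× BPES pH 6.4, with or without ligand. Annealed at 95 °C for 5 min, slowly cooled, then heated at 1 °C/min while monitoring 260 nm. Tm obtained by curve fitting.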

[10] = test system: SiHa; assay: Induction of cell cycle arrest in human SiHa cells assessed as accumulation of cells at G0/G1 phase at 0.60 uM after 24 hrs by propidium iodide staining based flow cytometry (reference value: 42.28%); format: functional; details: dose 0.6 µM
[11] = test system: Quadruplex DNA; assay: Stabilization of c-myc promoter G-quadruplex DNA Pu27 (unknown origin) by 1H NMR spectra analysis; format: nucleic-acid assay
Method in brief: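 1D ¹H NMR titration with water suppression at 25 °C on a 600 MHz spectrometer. DNA at 0.5 mM in 10% D₂O/90% H₂O: Pu27 in 10 mM Tris-HCl pH 7.4, Py33 in 1× BPES pH 6.4. Annealed at 95 °C for 5 min before titration; ligand stock in d₆-DMSO.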

[12] = Binding affinity to c-myc promoter i-motif DNA Py33 (unknown origin) at 20 uM by isothermal titration calorimetry
Method in brief: (§1)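 ITC at 20 °C on degassed solutions. Cell held preformed DNA ([…]). Syringe held ligand in the same buffer (50 μM for Pu27, 20 μM for Py33). 28 injections of 10 μL at 4 min intervals. Heats of dilution from ligand-into-buffer runs subtracted before model fitting.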

[13] = Stabilization of c-myc promoter i-motif DNA Py33 (unknown origin) assessed as increase in slower migration band incubated overnight by silver staining based PAGE analysis
Method in brief: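 Py33 (3 µM) co-annealed with increasing ligand in 1× BPES pH 6.8 at 95 °C for 5 min, cooled, held at 4 °C overnight. Run on native 20% acrylamide in 1× TBE at 140 V for 5 h at 5 °C, then silver-stained.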

[14] = test system: SiHa; assay: Effect on stability of c-myc RNA in human SiHa cells at 2.5 uM in presence of actinomycin D by RT-PCR method; format: functional, cell-based
Method in brief: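 SiHa cells seeded at 2×10^5 per well, grown 24 h, then treated with 5 µg/mL actinomycin D plus 2.5 µM compound. Total RNA extracted at the indicated time points for RT-PCR.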

[15] = target: Quadruplex DNA; assay: Binding affinity to c-myc promoter G-quadruplex DNA Pu27 (unknown origin) at 50 uM by isothermal titration calorimetry; format: nucleic-acid assay; method in brief: as §1
[16] = test system: Quadruplex DNA; assay: Binding affinity to c-myc promoter G-quadruplex/i-motif in human SiHa cells assessed as reduction in c-myc expression incubated for 24 hrs by Western blot analysis; format: cell-based
Method in brief: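 SiHa cells treated 24 h at 0, 0.625, 1.25 and 2.5 μM, then lysed in buffer with 1 mM PMSF. Protein measured by BCA, equal loads run on 8% gel and blotted to PVDF. Probed with anti-c-MYC and anti-β-actin (loading control), HRP anti-rabbit secondary, chemiluminescence read-out.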

[17] = test system: SiHa; assay: Antiproliferative activity against human SiHa cells after 48 hrs by MTT assay; format: functional, cell-based
Method in brief: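 Cells seeded at 5.0×10^3 per well, pre-incubated 12 h at 37 °C, 5% CO2, then exposed to compounds for 48 h; DMSO-only control. MTT (2.5 mg/mL) added for 4 h, formazan dissolved in DMSO, absorbance at 570 nm. Each dose tested in triplicate; IC50 from percentage survival relative to negative control.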

[18] = test system: SiHa; assay: Induction of apoptosis in human SiHa cells assessed as increase in cleaved caspase-7 level incubated for 24 hrs by Western blot analysis; format: functional, cell-based; details: dose microM 0.6-2.4, time 24.0 hrs
[19] = test system: Quadruplex DNA; assay: Binding affinity to c-myc promoter G-quadruplex/i-motif in human Raji cells assessed as reduction in c-myc mRNA transcription incubated for 24 hrs; format: cell-based; details: dose microM 0.16-2.5, time 24.0 hrs
[20] = test system: Quadruplex DNA; assay: Stabilization of c-myc promoter G-quadruplex DNA Pu27 (unknown origin) assessed as effect on melting temperature at 5 uM by CD spectroscopy; format: nucleic-acid assay
Method in brief: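 CD melting: Pu27 diluted to 1 µM in 10 mM Tris-HCl, 5 mM KCl, pH 7.4, with or without ligand. Annealed at 95 °C for 5 min, slowly cooled, then heated at 1 °C/min while monitoring 260 nm. Tm obtained by curve fitting.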

[21] = test system: SiHa; assay: Induction of apoptosis in human SiHa cells assessed as necrotic cells at 1.2 uM after 24 hrs by annexin V/FITC-propidium iodide staining-based flow cytometric method ( Rvb = 0.1%); format: functional

Activity [9]: Active
Activity [11]: Active
Kd [12]: 650 nM
Activity [13]: Dose-dependent effect
Kd [15]: 810 nM
Activity [20]: Active
Compound: Cc1ccc2nc3ccc(C)cc3c(NCCCNCCNCCCNc3c4cc(C)ccc4nc4ccc(C)cc34)c2c1
Activity [1]: < 92.2%
Activity [2]: 55.4%
Activity [3]: inactive
Activity [4]: inactive
Activity [5]: Non-Toxic
Activity [6]: 37.96%
inhibition [7]: Active
Activity [8]: 13.58%
Activity [10]: 16.87%
Activity [14]: inactive
Activity [16]: Dose-dependent effect
IC50 [17]: 1220 nM
Activity [18]: Dose-dependent effect
Activity [19]: Dose-dependent effect
Activity [21]: 4.6%
